The test system of data set [1] is HeLa. The data set is described as follows: Induction of autophagy in human HeLa cells expressing EGFP-LC3 assessed as increase in LC3-2 level at 400 nM in presence of erythro-9-(3-(2-hydroxynonyl)adenine. In kind it is functional, cell-based.
The test system of data set [2] is HeLa. The data set can be described thus: Induction of autophagy in human HeLa cells expressing EGFP-LC3 assessed as increase in LC3-2 level at 400 nM. In kind it is functional, cell-based.
Data set [3] deals with COS-7. The data set can be described thus: Inhibition of Gsalpha in african green monkey COS7 cells expressing EGFP-HDQ74/m-calpain assessed as increase in LC3-2 level by autophagy induction assay. Format: functional, cell-based. The settings on record: Chlorocebus aethiops.
For data set [4], the system named is COS-7. The data set is described as follows: Induction of autophagy in african green monkey COS7 cells expressing EGFP-HDQ74/m-calpain assessed as decrease in EGFP-HDQ74 aggregation at 500 uM after 48 hrs. In kind it is functional, cell-based. The settings on record: Chlorocebus aethiops.
The subject of data set [5] is SK-N-SH. The data set is described as follows: Induction of autophagy in human SK-N-SH cells expressing EGFP-HDQ74 assessed as reduction in EGFP-HDQ74 aggregation at 500 uM after 48 hrs by densitometric analysis. In kind it is functional, cell-based.
In data set [6] the test system is PC-12. The data set can be described thus: Induction of autophagy in rat stable inducible PC12 cells expressing A53T alpha-synuclein assessed as A53T alpha-synuclein clearance at 500 uM after 24 hrs by densitometric analysis. In kind it is functional, cell-based. The gist of the method:
(§1)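 Inducible PC12 A53T α-synuclein (HA) cells induced with 1 μg/ml doxycycline for 48 h. Doxycycline then removed for 24 h with compound or DMSO. Remaining protein measured by anti-HA immunoblot, densitometry relative to actin.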

The subject of data set [7] is PC-12. The data set is described as follows: Induction of autophagy in rat stable inducible PC12 cells assessed as increase in LC3-2 level after 24 hrs by immunoblotting analysis. Format: functional, cell-based. The gist of the method: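 Endogenous LC3-II in PC12 cells after 24 h exposure; immunoblot densitometry relative to actin.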
Data set [8] relates to SK-N-MC. The data set is described as follows: Induction of autophagy in human SK-N-MC cells expressing A53T alpha-synuclein and endogenously I1R/alpha2 AR assessed as increase in A53T alpha-synuclein clearance at 1 uM after 24 hrs by densitometric analysis. Format: functional, cell-based.
Data set [9] deals with SK-N-MC. The data set can be described thus: Induction of autophagy in human SK-N-MC cells expressing EGFP-HDQ74 and endogenously I1R/alpha2 AR assessed as decrease in EGFP-HDQ74 aggregation at 1 uM after 24 hrs by densitometric analysis. In kind it is functional, cell-based.
For data set [10], the system named is PC-12. The data set can be described thus: Induction of autophagy in rat stable inducible PC12 cells expressing A53T alpha-synuclein and endogenously I1R assessed as increase in A53T alpha-synuclein clearance at 1 uM after 24 hrs by densitometric analysis. Format: functional, cell-based. The method, boiled down: as §1
Data set [11] concerns PC-12. The data set is described as follows: Induction of autophagy in rat stable inducible PC12 cells expressing EGFP-HDQ74 and endogenously I1R assessed as decrease in EGFP-HDQ74 aggregation at 1 uM after 24 hrs by densitometric analysis. Format: functional, cell-based.
In data set [12] the test system is SK-N-MC. The data set is described as follows: Induction of autophagy in Atg positive human SK-N-MC cells expressing EGFP-HDQ74 at 1 uM after 48 hrs. In kind it is functional, cell-based.
For data set [13], the species on record is Danio rerio. The data set can be described thus: Protection of neurodegeneration in zebrafish Huntington's disease model expressing EGFP-tagged huntingtin exon with EGFP-HDQ71 in rod photoreceptor assessed as decrease in […] aggregation at 3 uM. In kind it is functional, organism-based. The method, boiled down:
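Transgenic zebrafish larvae raised in PTU to 3 d.p.f., then dark-reared 3–9 d.p.f. with drug in E3 medium (pH 7.2), refreshed daily. Fixed fish were cryosectioned at 12 μm and aggregates counted over 96 μm of the central eye. Means from 10 fish per group; ANOVA with Dunnett's test.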

For another data set, the species on record is Mus musculus. The data set can be described thus: Induction of autophagy in Atg deficient mouse […] expressing EGFP-HDQ74 at 1 uM after 48 hrs. In kind it is functional.
The species named for data set [14] is Danio rerio. The data set can be described thus: Protection of neurodegeneration in zebrafish Huntington's disease model expressing EGFP-tagged huntingtin exon with EGFP-HDQ71 in rod photoreceptor assessed as loss of rhodopsin expression at 3 uM.
Data set [15] is filed under the species Danio rerio. The data set can be described thus: Protection of neurodegeneration in zebrafish Huntington's disease model expressing EGFP-tagged huntingtin exon with EGFP-HDQ71 in rod photoreceptor assessed as decrease in […] aggregation at 3 uM.
For another data set, the system named is SK-N-SH (Homo sapiens). The data set can be described thus: Induction of autophagy in human SK-N-SH cells expressing EGFP-HDQ74 assessed as reduction in EGFP-HDQ74 aggregation at 1 uM after 48 hrs by densitometric analysis.
Data set [16] is filed under the species Danio rerio. The data set can be described thus: Protection of neurodegeneration in zebrafish Huntington's disease model expressing EGFP-tagged huntingtin exon with EGFP-HDQ71 in rod photoreceptor assessed as induction of rhodopsin expression at 3 uM. Format: functional, organism-based. The method, boiled down: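 Zebrafish larvae dark-reared 3–9 d.p.f. with drug in E3, refreshed daily, then lysed in RIPA/DTT. Western blot with anti-rhodopsin (Zpr3, 1:1000), anti-Zpr1 and anti-EGFP antibodies; ECL detection.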

Data set [17] relates to SK-N-SH. The data set is described as follows: Induction of autophagy in human SK-N-SH cells expressing EGFP-HDQ74/m-calpain assessed as inhibition of EGFP-HDQ74 aggregation at 1 uM after 48 hrs. Format: functional, cell-based.
For data set [18], the system named is SK-N-MC. The data set can be described thus: Cytotoxicity against human SK-N-MC cells expressing EGFP-HDQ74 at 1 uM after 48 hrs. Format: cell-based.

Active and inactive are the calls of the source. The rule behind the calls is not given here.

Consider `CCCCCC[C@@H]([C@@H](C)O)n1cnc2c(N)ncnc21` (relative stereo), for which the outcome in the data set with HeLa [1] was inactive.
As to `CO/C1=C\C(C)=C\[C@@H](C)[C@@H](O)[C@@H](C)C/C(C)=C/C=C/[C@H](OC)[C@@H]([C@@H](C)[C@@H](O)[C@H](C)[C@@]2(O)C[C@@H](O)[C@H](C)[C@@H](C(C)C)O2)OC1=O`, in the data set on HeLa [2], the result was Active.
`O=C(Nc1cc(C(=O)Nc2ccc(S(=O)(=O)O)cc2S(=O)(=O)O)cc(C(=O)Nc2ccc(S(=O)(=O)O)cc2S(=O)(=O)O)c1)Nc1cc(C(=O)Nc2ccc(S(=O)(=O)O)cc2S(=O)(=O)O)cc(C(=O)Nc2ccc(S(=O)(=O)O)cc2S(=O)(=O)O)c1`: the outcome in the data set on COS-7 [3] and in the data set with COS-7 [4] was Active.
Take `CCCC(=O)Nc1ncnc2c1ncn2[C@@H]1O[C@@H]2COP(=O)(O)O[C@H]2[C@H]1OC(=O)CCC`: the outcome in the data set with SK-N-SH [5] and in the data set with PC-12 [6] was inactive.
As for `C1COC(NC(C2CC2)C2CC2)=N1`, the Activity result with PC-12 [7] is “Dose-dependent effect”. In addition, the result in the data set on SK-N-MC [8], in the data set on SK-N-MC [9], in the data set with PC-12 [10] and with PC-12 [11] was Active.
As to `C=C[C@@]1(C)CC(=O)[C@]2(O)[C@@]3(C)[C@@H](O)CCC(C)(C)[C@@H]3[C@H](O)[C@H](OC(C)=O)[C@@]2(C)O1`, the result in the data set on SK-N-SH [5] and in the data set with PC-12 [6] was inactive.
On to `Clc1cccc(Cl)c1NC1=NCCN1`, for which the result in the data set on SK-N-MC [12], in the data set filed under Danio rerio [13], in the data set listed under Danio rerio [15], in the data set on SK-N-SH (Homo sapiens) and in the data set filed under Danio rerio [16] was Active. Also, the outcome in the data set listed under Mus musculus, in the data set listed under Danio rerio [14] and with SK-N-SH [17] was inactive.
Consider `CCCC(CCC)C(=O)O` [VALPROIC ACID], for which, in the data set with SK-N-MC [18], the Activity result was “Non-toxic”. In addition, the outcome in the data set filed under Danio rerio [14] was inactive. The outcome in the data set filed under Danio rerio [15] and with SK-N-SH (Homo sapiens) was Active.

The values above are taken from ChEMBL document CHEMBL1250446, “Novel targets for Huntington's disease in an mTOR-independent autophagy pathway” (Nat Chem Biol, 2008).
